For eleven compounds, MIC, inhibition and Activity results are on record in ChEMBL document CHEMBL3297718, “Ultrasound-assisted one-pot four-component synthesis of novel 2-amino-3-cyanopyridine derivatives bearing 5-imidazopyrazole scaffold and their biological broadcast” (Eur J Med Chem, 2014).

Values after ≈ are worked out from the molar mass of the structure shown. A value given as a limit tells only on which side of the number the result lay.

Data set [1] deals with Salmonella typhi. In words: Antimicrobial activity against Salmonella typhi MTCC 98 by broth microdilution method. It counts as functional, Salmonella enterica subsp. enterica serovar Typhi. The conditions noted are these: Salmonella enterica.
The subject of data set [2] is Candida albicans. In words: Antimicrobial activity against Candida albicans MTCC 227 by broth microdilution method. It counts as functional. An outline of the steps: (§1)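 Broth microdilution following NCCLS. Compounds were diluted in 2% DMSO in water. Fungi were grown in Sabouraud dextrose broth. Inoculum was set to 10⁸ CFU mL⁻¹ by turbidity. A primary serial-dilution screen was followed by a secondary set of lower dilutions for primary actives. Tubes were incubated at 37 °C, with growth noted at 24 and 48 h. MIC was the highest dilution preventing turbidity after spot subculture.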
On the technique in general: In broth dilution the organism is exposed to a series of concentrations in liquid medium.

For data set [3], the system named is Aspergillus fumigatus. In words: Antimicrobial activity against Aspergillus fumigatus MTCC 3008 by broth microdilution method. It counts as functional. An outline of the steps: as §1
In data set [4] the test system is Clostridium tetani. In words: Antimicrobial activity against Clostridium tetani MTCC 449 by broth microdilution method. The data set is classed as functional.
In data set [5] the test system is Bacillus subtilis. In words: Antimicrobial activity against Bacillus subtilis MTCC 441 by broth microdilution method. It counts as functional. An outline of the steps: as §1
The test system of data set [6] is Escherichia coli. In words: Antimicrobial activity against Escherichia coli MTCC 443 by broth microdilution method. It counts as functional. An outline of the steps:
as §1

In data set [7] the test system is Vibrio cholerae. Nature of the data set: Antimicrobial activity against Vibrio cholerae MTCC 3906 by broth microdilution method. The data set is classed as functional.
The test system of data set [8] is Mycobacterium tuberculosis. Nature of the data set: Antitubercular activity against Mycobacterium tuberculosis H37Rv at 250 ug/ml. The data set is classed as functional.
The subject of data set [9] is Streptococcus pneumoniae. Nature of the data set: Antimicrobial activity against Streptococcus pneumoniae MTCC 1936 by broth microdilution method. It counts as functional.
A short description of data set [10]: Antioxidant activity assessed as ferric ion reducing activity using fe3+-TPTZ at 200 mg/ml measured as ascorbic acid per 100 g sample by FRAP assay. It counts as physicochemical. An outline of the steps: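 FRAP assay, modified Benzie–Strain. Reagent combined TPTZ in 40 mM HCl, aqueous FeCl₃·6H₂O and acetate buffer at pH 3.6. Sample solution was mixed with 3 mL reagent and incubated 25 min at 37 °C. Fe(II)–TPTZ absorbance was read at 593 nm against an ascorbic acid standard. Results are given as ascorbic equivalents, mmol/100 g compound.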

The subject of data set [11] is Mycobacterium tuberculosis. In words: Antitubercular activity against Mycobacterium tuberculosis H37Rv. It counts as functional. In outline: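 M. tuberculosis H37Rv was grown on Lowenstein–Jensen medium with compound at a single concentration of 250, and compared against control tubes of medium alone with the organism. Results are given as % inhibition, and the concentration giving complete inhibition of colonies was taken as the active concentration.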

Regarding `Cc1cn(-c2c(-c3cc(-c4ccc(-c5ccccc5)cc4)nc(N)c3C#N)c(C)nn2-c2ccccc2)cn1`, the MIC (usually the least concentration at which growth counts as inhibited) in data set [1] worked out at 200 µg/mL (≈ 394 µM); in [2], 500 µg/mL (≈ 985 µM); in data set [3], 500 µg/mL (≈ 985 µM); in data set [4], 250 µg/mL (≈ 493 µM); in data set [5], 250 µg/mL (≈ 493 µM); in data set [6] it was 250 µg/mL (≈ 493 µM). The MIC in data set [7] stood at 100 µg/mL (≈ 197 µM); in data set [9], 125 µg/mL (≈ 246 µM). At 250 µg/mL the inhibition in data set [8] was 23%. For the same compound, the Activity in data set [10] was found to be 495.9 mmol.

`Cc1nn(-c2ccccc2)c(-n2ccnc2)c1-c1cc(-c2cc3ccccc3oc2=O)nc(N)c1C#N`: the MIC amounted to 500 µg/mL (≈ 1030 µM) in [2]; 1000 µg/mL (≈ 2060 µM) in data set [3]; 500 µg/mL (≈ 1030 µM) in data set [5]; 200 µg/mL (≈ 412 µM) in data set [6]; 100 µg/mL (≈ 206 µM) in data set [9]. Moreover, the Activity in data set [10] stood at 401.22 mmol.

`Cc1cn(-c2c(-c3cc(-c4ccc5c(c4)OC(C)(C)O5)nc(N)c3C#N)c(C)nn2-c2ccccc2)cn1`: the MIC in data set [1] came out at 62.5 µg/mL (≈ 124 µM); in data set [2], 1000 µg/mL (≈ 1990 µM); in [3], 1000 µg/mL (≈ 1990 µM); in data set [4], 500 µg/mL (≈ 993 µM); in [5], 250 µg/mL (≈ 496 µM); in data set [6], 125 µg/mL (≈ 248 µM). In addition, the MIC in data set [7] and in [9] was 500 µg/mL (≈ 993 µM) each time. Also, the inhibition (in general, how much of the control response was suppressed) at 250 µg/mL in data set [8] was found to be 78%. For the same compound, the Activity in data set [10] worked out at 384.91 mmol.

With `Cc1cn(-c2c(-c3cc(-c4cccs4)nc(N)c3C#N)c(C)nn2-c2ccccc2)cn1`, the MIC in data set [1] was 250 µg/mL (≈ 571 µM); in data set [2] it was greater than 1000 µg/mL; in [3] it was greater than 1000 µg/mL; in data set [4] it was 500 µg/mL (≈ 1140 µM); in data set [5] it was 500 µg/mL (≈ 1140 µM); in data set [6], 250 µg/mL (≈ 571 µM). Also, the MIC in data set [7] and in data set [9] was 100 µg/mL (≈ 229 µM) each time. Further, the inhibition at 250 µg/mL in data set [8] was 23%. The Activity in data set [10] is given as 422.3 mmol.

Consider `Cc1nn(-c2ccccc2)c(-n2ccnc2)c1-c1cc(-c2ccc(F)cc2)nc(N)c1C#N`, for which the MIC in [1] stood at 500 µg/mL (≈ 1150 µM); in data set [2] it was 1000 µg/mL (≈ 2300 µM); in data set [3], 1000 µg/mL (≈ 2300 µM); in data set [4], 500 µg/mL (≈ 1150 µM); in data set [5], 200 µg/mL (≈ 459 µM); in data set [6] it was 500 µg/mL (≈ 1150 µM). The MIC in data set [7] and in data set [9] was 200 µg/mL (≈ 459 µM) each time. The same compound yielded an inhibition at 250 µg/mL in data set [8] of 15%. Besides, in data set [10], the Activity is recorded as 405.2 mmol.

Turning to `Cc1cn(-c2c(-c3cc(-c4ccc(Br)cc4)nc(N)c3C#N)c(C)nn2-c2ccccc2)cn1`, the MIC was 500 µg/mL (≈ 980 µM) in data set [1]; 1000 µg/mL (≈ 1960 µM) in data set [2]; greater than 1000 µg/mL in data set [3]; 100 µg/mL (≈ 196 µM) in data set [4]; 62.5 µg/mL (≈ 122 µM) in data set [5]; 500 µg/mL (≈ 980 µM) in data set [6]. Also, the MIC in data set [7] and in data set [9] was 250 µg/mL (≈ 490 µM) each time. In addition, in data set [8], the inhibition at 250 µg/mL was 84%. Also, the Activity in data set [10] is listed as 70.61 mmol.

For the compound `CC1(C)S[C@@H]2[C@H](NC(=O)[C@H](N)c3ccccc3)C(=O)N2[C@H]1C(=O)O` [AMPICILLIN], the MIC was 100 µg/mL (≈ 286 µM) in data set [1]; 250 µg/mL (≈ 715 µM) in [4]; 250 µg/mL (≈ 715 µM) in data set [5]; 100 µg/mL (≈ 286 µM) in data set [6]; 100 µg/mL (≈ 286 µM) in data set [7]; 100 µg/mL (≈ 286 µM) in [9].

On to `COc1ccc(-c2cc(-c3c(C)nn(-c4ccccc4)c3-n3cnc(C)c3)c(C#N)c(N)n2)cc1`, for which the MIC turned out to be 250 µg/mL (≈ 542 µM) in data set [1]; 500 µg/mL (≈ 1080 µM) in data set [2]; 1000 µg/mL (≈ 2170 µM) in data set [3]; 250 µg/mL (≈ 542 µM) in data set [4]; 250 µg/mL (≈ 542 µM) in data set [5]; 125 µg/mL (≈ 271 µM) in data set [6]. Moreover, the MIC in data set [7] was found to be 62.5 µg/mL (≈ 135 µM); in data set [9], 100 µg/mL (≈ 217 µM). Also, the inhibition at 250 µg/mL in data set [8] was 56%. Also, the Activity in data set [10] turned out to be 178.82 mmol.

With `Cc1nn(-c2ccccc2)c(-n2ccnc2)c1-c1cc(-c2cccs2)nc(N)c1C#N`, the minimal inhibitory concentration (MIC) in data set [1] is 500 µg/mL (≈ 1180 µM); in [2], greater than 1000 µg/mL; in [3] it was 500 µg/mL (≈ 1180 µM); in data set [4], 200 µg/mL (≈ 472 µM); in data set [5], 200 µg/mL (≈ 472 µM); in data set [6], 500 µg/mL (≈ 1180 µM). The MIC in data set [7] amounted to 62.5 µg/mL (≈ 148 µM); in data set [9], 100 µg/mL (≈ 236 µM). The inhibition at 250 µg/mL in [8] turned out to be 41%. Also, the Activity in [10] stood at 205.48 mmol.

For the compound `CO[C@H]1/C=C/O[C@@]2(C)Oc3c(C)c(O)c4c(O)c(c(/C=N/N5CCN(C)CC5)c(O)c4c3C2=O)NC(=O)/C(C)=C\C=C\[C@H](C)[C@H](O)[C@@H](C)[C@@H](O)[C@@H](C)[C@H](OC(C)=O)[C@@H]1C` [RIFAMPIN], in data set [11], the MIC was 0.15 µg/mL (≈ 0.182 µM). Besides, the inhibition at 250 µg/mL in data set [8] stood at 98%.

`Cc1cn(-c2c(C=O)c(C)nn2-c2ccccc2)cn1`: the MIC in data set [1] was determined as 200 µg/mL (≈ 751 µM); in data set [2], 250 µg/mL (≈ 939 µM); in data set [3], 500 µg/mL (≈ 1880 µM); in data set [4], 150 µg/mL (≈ 563 µM); in [5] it was 100 µg/mL (≈ 376 µM); in data set [6], 250 µg/mL (≈ 939 µM). In addition, the MIC came out at 250 µg/mL (≈ 939 µM) in [7] and 500 µg/mL (≈ 1880 µM) in [9]. The inhibition at 250 µg/mL in data set [8] is 65%. In addition, in [10], the Activity stood at 213.24 mmol.
